Measurements of several laboratories.
Lines come from different studies, so protocols differ.

CC(C)Nc1ccnc(Nc2cccc(-c3cc[nH]n3)c2)n1  Papp (PAMPA; 50 nM, 30 min): 1740 ×10⁻⁶ cm/s
CC1(C)CC[C@]2(C)CC[C@]3(C)[C@H]4CC=C5[C@@H](CC[C@H](O)C5(C)C)[C@]4(C)CC[C@@]3(C)[C@@H]2C1  IC50 (HCT-116; cell growth or viability, WST-1): 66.5 µM
CCOC(=O)[C@@]12C[C@@H]1[C@@H](n1ccc3c(NC)nc(C#Cc4ccc(Cl)s4)nc31)[C@H](O)[C@@H]2O  AUC(0-t) (male Sprague-Dawley rat, plasma; oral, 1 mg/kg): 34 ng·h/mL
COC(=O)c1c(C)ncn1CC(c1c[nH]c2ccc(C)cc12)c1c[nH]c2ccc(C)cc12  CC50 (DH82; cell growth or viability, MTS; 24 h): > 20 µM
c1ccc(C2CCN(c3nc(-c4cnn5c4CCCC5)nc4ccccc34)C2)nc1 (stereo not shown)  Papp (PAMPA; 10 µM, 3 h, pH 7.4): 36.7 ×10⁻⁶ cm/s
CONc1ccnc(Nc2cccc(-c3cccnc3)c2)n1  Papp (PAMPA; 50 nM, 30 min): 1300 ×10⁻⁶ cm/s
Cn1ccnc1CNc1nc(-c2ccccn2)nc2ccccc12  Papp (PAMPA; 10 µM, 3 h, pH 7.4): 27 ×10⁻⁶ cm/s
CCCCCCCCCCCCCCCCOP(=O)([O-])OCC[N+](C)(C)C  CC50 (DH82; cell growth or viability, MTS; 24 h): > 20 µM
c1ccc(-c2nc(N3CCCC3c3ccccn3)c3ccccc3n2)nc1 (stereo not shown)  Papp (PAMPA; 10 µM, 3 h, pH 7.4): 21.4 ×10⁻⁶ cm/s
CC(=O)O[C@@H]1c2c(ccc3ccc(=O)oc23)OC(C)(C)[C@@H]1OC(=O)C1(C)OC1C (stereo partly shown)  IC50 (HCT-116; cell growth or viability, WST-1): 49.9 µM
